The nature of one data set: in vivo. To be noted: rat, brain/plasma, iv, 0.435 mg/kg.
Data set [1] in a line: Aqueous solubility at pH 7.4. It counts as physicochemical. A digest of the protocol: (§1)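 Solubility measured in buffered aqueous solution at the pH stated for each line and expressed as mg/mL. Solid samples were checked by microscopy under plain polarized light and were crystalline; the specific crystal form was not determined.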
Data set [2] in a line: Drug level in rat brain at 435 ug/kg/min, iv after 1 hr. The data set is classed as ADME, organism-based. As to conditions: 0.435 mg/kg, read-out: Drug uptake.
The nature of data set [3]: Plasma concentration in rat at 0.01 mg/kg/min, iv after 20 mins. It counts as ADME, organism-based. Details: route intravenous.
Data set [4] can be described thus: Plasma concentration in rat at 0.6 mg/kg/min, iv after 20 mins. It counts as ADME, organism-based. Details: route intravenous.
Data set [5] is described as follows: Aqueous solubility at pH 5.2. It counts as physicochemical. A digest of the protocol: as §1
Data set [6] is described as follows: Plasma concentration in rat at 0.03 mg/kg/min, iv after 20 mins. It counts as ADME, organism-based. Details: route intravenous.
Data set [7] in a line: Volume of distribution in rat. It counts as ADME, organism-based. To be noted: in vivo.
The nature of data set [8]: Plasma concentration in rat at 0.06 mg/kg/min, iv after 20 mins. Details: route intravenous. The data set is classed as ADME, organism-based.
Data set [9] is described as follows: Plasma concentration in rat at 0.2 mg/kg/min, iv after 20 mins. Details: route intravenous. The data set is classed as ADME, organism-based.
Data set [10] is described as follows: Half life in rat. The data set is classed as ADME, organism-based. To be noted: in vivo.
Data set [11] in a line: Drug level in rat plasma at 435 ug/kg/min, iv after 1 hr. The data set is classed as ADME, organism-based. As to conditions: 0.435 mg/kg.
A short description of data set [12]: Clearance in rat. The data set is classed as ADME, organism-based. To be noted: in vivo.
The nature of data set [13]: Aqueous solubility at pH 7.2. It counts as physicochemical. A digest of the protocol: as §1

In brackets after ≈: the same amount, converted by molar mass.

As for `OC(c1cccnc1)(c1cccnc1)C(c1ccccc1)N1CCCC1` (stereo not given), in the data set “in vivo”, the Kp at 1 h turned out to be 0.58. The solubility in [1] was 110 µg/mL (≈ 318 µM); in data set [5], 1400 µg/mL (≈ 4050 µM). The concentration at 1 h turned out to be 13.7 µM in data set [2] and 23.4 µM in data set [11]. Also, the concentration at 20 min is 0.185 µM in data set [3]; 9.62 µM in data set [4]; 0.651 µM in data set [6]; 1.78 µM in [8]; 4.9 µM in data set [9]. The compound further had a Vd in [7] of 3.4 L/kg. Besides, in data set [10], the half-life was 1.1 h. For the same compound, the clearance in data set [12] stood at 59 mL/min/kg.
`OC(c1cccnc1)(c1cccnc1)C(c1ccccc1)N1CCOCC1` (stereo not given): the concentration in solution in data set [13] (solubility) was 43 µg/mL (≈ 119 µM).
Regarding `OC(c1cccnc1)(c1cccnc1)C(c1ccccc1)N1CCCCC1` (stereo not given), the solubility in [1] came out at 5.4 µg/mL (≈ 15 µM).

The record behind these values is ChEMBL document CHEMBL1156169, “Discovery of triarylethanolamine inhibitors of the Kv1.5 potassium channel” (Bioorg Med Chem Lett, 2010).
